Our source for the Toxic dose, IC50 and EC50 values is ChEMBL document CHEMBL1134791, “2- and 3-substituted 1,4-naphthoquinone derivatives as subversive substrates of trypanothione reductase and lipoamide dehydrogenase from Trypanosoma cruzi: synthesis and correlation between redox cycling activities and in vitro cytotoxicity” (J Med Chem, 2001).

A short description of data set [1]: Compound dose toxic against macrophages of Trypanosoma cruzi. The format is ADME. An outline of the steps:
(§1)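 Starch-induced peritoneal macrophages from female CD1 mice, 4 × 10⁵/mL in RPMI-1640, infected 5:1 with T. cruzi Y-strain trypomastigotes from MDCK overlay. Drug in 3-fold dilution series, quadruplicate, 3 days. Slides methanol-fixed and Giemsa-stained.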

Data set [2] is described as follows: Compound dose toxic against mouse peritoneal macrophages infected with Leishmania donovani. The format is ADME. An outline of the steps: (§2)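 Starch-induced peritoneal macrophages from female CD1 mice, 4 × 10⁵/mL in RPMI-1640, infected with L. donovani (MHOM/ET/67/L82) amastigotes from hamster spleen. Drug in 3-fold dilution series, quadruplicate, 5 days. Giemsa-stained slides.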

Data set [3] deals with Trypanothione reductase (Trypanosoma cruzi, UniProt P28593). Description: Inhibitory activity against Trypanosoma cruzi trypanothione disulfide reductase, assay in presence of 57 uM T(S)2. The method, boiled down: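 Assay contained 250 µM NADPH, 57 µM T(S)₂, inhibitor at 0.3–50 µM and 1% DMSO final. Started with enzyme; NADPH loss followed at 340 nm. IC50 in duplicate.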
Trypanothione reductase, sequence (P28593 whole entry): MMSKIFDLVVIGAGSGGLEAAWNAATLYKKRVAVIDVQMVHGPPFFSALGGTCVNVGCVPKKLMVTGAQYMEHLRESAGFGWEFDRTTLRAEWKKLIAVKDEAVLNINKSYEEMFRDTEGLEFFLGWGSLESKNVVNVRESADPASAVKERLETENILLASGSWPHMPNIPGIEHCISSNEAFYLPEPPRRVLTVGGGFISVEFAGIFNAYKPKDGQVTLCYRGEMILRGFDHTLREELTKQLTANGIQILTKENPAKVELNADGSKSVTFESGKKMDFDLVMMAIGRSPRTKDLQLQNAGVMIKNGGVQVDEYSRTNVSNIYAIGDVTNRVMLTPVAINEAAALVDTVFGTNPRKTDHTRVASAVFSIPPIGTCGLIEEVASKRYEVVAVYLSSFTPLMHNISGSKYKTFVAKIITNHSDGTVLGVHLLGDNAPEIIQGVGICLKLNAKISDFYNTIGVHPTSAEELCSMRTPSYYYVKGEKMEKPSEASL

For data set [4], the system named is Trypanosoma brucei. Description: In vitro antiparasitic activity against Trypanosoma brucei was tested by sigmoidal regression analysis. The format is functional. The conditions noted are these: read-out: ED50 (the source's name). An outline of the steps:
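T. b. brucei S427 bloodstream trypomastigotes at 2 × 10⁵/mL in HMI-18 medium, in triplicate, with a 3-fold dilution series starting at 30 µM. Incubated 3 days at 37 °C in 5% CO₂. Pentamidine served as positive control. Viability read by tetrazolium colorimetric assay on day 3. ED50 by sigmoidal regression.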

Data set [5] deals with Trypanosoma cruzi. Nature of the data set: In vitro antiparasitic activity against Trypanosoma cruzi was tested by sigmoidal regression analysis. The data set is classed as functional. The conditions noted are these: read-out: ED50 (the source's name). The method, boiled down:
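Mouse peritoneal macrophages (female CD1, starch-elicited, harvested 24 h) infected with L. donovani amastigotes (strain MHOM/ET/67/L82, hamster spleen) or T. cruzi Y-strain trypomastigotes (5:1, from MDCK overlay). Infected cells exposed to a 3-fold dilution series in quadruplicate for 5 days (L. donovani) or 3 days (T. cruzi). Giemsa-stained slides scored for % macrophages cleared of amastigotes versus untreated cultures. ED50 by sigmoidal regression.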

Data set [6] has as its system Trypanosoma brucei. Description: In vitro antiparasitic activity against Trypanosoma brucei was tested by sigmoidal regression analysis. The conditions noted are these: read-out: ED50 (the source's name).
Data set [7] can be described thus: Compound dose toxic against mouse peritoneal macrophages infected with Leishmania donovani (100 % inhibition). The data set is classed as ADME. The method, boiled down: as §2
Data set [8] in a line: Compound dose toxic against macrophages of Trypanosoma cruzi (100 % inhibition). The format is ADME. The method, boiled down:
as §1

Data set [9] in a line: Compound dose toxic against macrophages of Trypanosoma cruzi (100% inhibition). The format is ADME. An outline of the steps:
as §1

Data set [10] in a line: Compound dose toxic against mouse peritoneal macrophages infected with Leishmania donovani (100% inhibition). The data set is classed as ADME. The method, boiled down: as §2

For `CN1CCN(C(=O)CCCCCC2=C(CCCCCC(=O)N3CCN(C)CC3)C(=O)c3c(O)cccc3C2=O)CC1`, the Toxic dose in [1] and in data set [2] was 3 µM in each case. Besides, the IC50 in data set [3] turned out to be 2.9 µM. Also, the EC50 in [4] was found to be 13.1 µM.
In data set [1], `CC1=C(NCCCCN)C(=O)c2ccccc2C1=O` came in with a Toxic dose of 3 µM. Besides, the IC50 in data set [3] was over 57 µM. The EC50 in data set [4] is over 12.5 µM.
Regarding `CN1CCN(C(=O)CCCCC2=C(CCCCC(=O)N3CCN(C)CC3)C(=O)c3c(O)cccc3C2=O)CC1`, the Toxic dose amounted to 10 µM in data set [1] and 3 µM in data set [2]. In data set [3], the IC50 was found to be 5.9 µM. In data set [4], the EC50 is over 56 µM.
For `CC1=C(CCC(=O)NCCCN2CCN(CCCNC(=O)CCC3=C(C)C(=O)c4cccc(O)c4C3=O)CC2)C(=O)c2c(O)cccc2C1=O`, the EC50 in data set [5] is 44 µM; in data set [6], 30.3 µM. Also, in [3], the IC50 came to 2.6 µM.
In the case of `CC1=C(NCCCN2CCN(CCCNC3=C(C)C(=O)c4ccccc4C3=O)CC2)C(=O)c2ccccc2C1=O`, in [1], the Toxic dose was found to be 30 µM. For the same compound, the IC50 in data set [3] turned out to be 10 µM. For the same compound, the EC50 in data set [4] is over 12.5 µM.
In data set [1], `CC1=C(NCCCNCCC/N=C2/C(=O)c3ccccc3C(O)=C2C)C(=O)c2ccccc2C1=O` gave a Toxic dose of 10 µM. Further, the concentration for half-maximal inhibition (IC50) in data set [3] is 9 µM. Besides, the EC50 in data set [4] is over 12.5 µM.
With `CC1=C(NCCCNCCCCNCCCN)C(=O)c2ccccc2C1=O`, the Toxic dose worked out at 1 µM in data set [1] and 30 µM in [2]. For the same compound, in data set [3], the half-maximal inhibitory concentration (IC50) worked out at 28 µM. Further, the EC50 in data set [4] was found to be 30 µM.
For `CC1=C(NCCCNCCCCNCCCN)C(=O)c2c(O)cccc2C1=O`, the Toxic dose in [1] amounted to 1 µM. Also, the IC50 in [3] stood at 28 µM. Besides, the EC50 in data set [4] is over 30 µM.
Regarding `CC1=CC(=O)c2c(O)cccc2C1=O` [PLUMBAGIN], the Toxic dose amounted to 3 µM in data set [7] and 10 µM in data set [8]. For the same compound, in data set [4], the EC50 was found to be 1.5 µM.
Regarding `CC1=C(NCCCN2CCN(CCCN)CC2)C(=O)c2c(O)cccc2C1=O`, the Toxic dose in [1] stood at 3 µM; in data set [2], 30 µM. For the same compound, the concentration for half-maximal inhibition (IC50) in [3] amounted to 39 µM. Besides, in data set [4], the EC50 is over 3 µM.
Turning to `CC1=C(NCCCNCCCCNCCCNC2=C(C)C(=O)c3ccccc3C2=O)C(=O)c2ccccc2C1=O`, the Toxic dose stood at 1 µM in [1] and 30 µM in [2]. Also, the IC50 in [3] is 6.5 µM. Besides, the EC50 in data set [4] was over 1 µM.
In data set [1], `CC1=C(NCCCNCCCN)C(=O)c2c(O)cccc2C1=O` showed a Toxic dose of 1 µM. For the same compound, the IC50 in data set [3] worked out at 57 µM. Moreover, the EC50 in data set [4] was over 12.5 µM.
On to `CC1=C(CCCC(=O)NCCCNCCCNC(=O)CCCC2=C(C)C(=O)c3cccc(O)c3C2=O)C(=O)c2c(O)cccc2C1=O`, for which the EC50 is 47 µM in [5] and over 4.6 µM in data set [4]. Moreover, in [3], the IC50 was determined as 2 µM.
Take `CC1=CC(=O)c2ccccc2C1=O` [MENADIONE]: the results for the Toxic dose in [1] and in data set [2] were 10 µM and 30 µM, respectively.
With `CC1=C(CCNC(=O)OC(C)(C)C)C(=O)c2ccccc2C1=O`, the results for the EC50 in data set [5] and in [4] were 9.5 µM and 0.9 µM, respectively. In addition, the IC50 in data set [3] was over 50 µM.
For `CC1=C(O)c2cccc(O)c2C(=O)/C1=N\CCCN1CCN(C)CC1`, the Toxic dose came out at 10 µM in data set [9] and 30 µM in data set [10]. Further, in [3], the 50% inhibitory concentration (IC50) is over 57 µM. In addition, the EC50 in data set [4] is over 12.5 µM.
Consider `CC1=C(CCCCCNC(=O)OC(C)(C)C)C(=O)c2ccccc2C1=O`, for which the EC50 was determined as 4.3 µM in [5] and 2.7 µM in [4]. Besides, the IC50 in data set [3] is over 50 µM.
The matching figures for `CC1=C(CCCC(=O)NCCCCNCCCNC(=O)CCCC2=C(C)C(=O)c3ccccc3C2=O)C(=O)c2ccccc2C1=O`: over 48 µM, 26.6 µM and 4 µM.
As to `CC1=C(CCCCNC(=O)OC(C)(C)C)C(=O)c2c(O)cccc2C1=O`, the EC50 amounted to 7 µM in data set [5] and 1.4 µM in [4]. The IC50 in data set [3] was over 25 µM.
As for `CC1=C(CCCC(=O)NCCCN2CCN(C)CC2)C(=O)c2ccccc2C1=O`, the figures for the EC50 in data set [5] and in [4] were over 76 µM and 46 µM, respectively. Further, the IC50 in data set [3] amounted to 44 µM.
Consider `CN1CCN(CCCNC(=O)CCCCCC2=C(CCCCCC(=O)NCCCN3CCN(C)CC3)C(=O)c3c(O)cccc3C2=O)CC1`, for which the Toxic dose in data set [1] came out at 30 µM; in [2], 10 µM. In data set [3], the IC50 was 0.8 µM. Moreover, the EC50 in data set [4] was 10.1 µM.
For `CC1=C(CCC(=O)NCCCN2CCN(C)CC2)C(=O)c2c(O)cccc2C1=O`, the Toxic dose in data set [1] is 10 µM. For the same compound, the IC50 in data set [3] amounted to 16 µM. The EC50 in [4] is over 10 µM.
On the same counts, the results for `CC1=C(CCC(=O)NCCCN2CCN(C)CC2)C(=O)c2ccccc2C1=O` are 30 µM, 38 µM and over 10 µM.
With `CC1=C(CCC(=O)NCCCN2CCN(CCCNC(=O)CCC3=C(C)C(=O)c4ccccc4C3=O)CC2)C(=O)c2ccccc2C1=O`, the EC50 worked out at 40 µM in data set [5] and 3.2 µM in data set [4]. Besides, in data set [3], the IC50 was 3.7 µM.
On the same counts, the results for `CC1=C(CCCCC(=O)NCCCNCCCNC(=O)CCCCC2=C(C)C(=O)c3ccccc3C2=O)C(=O)c2ccccc2C1=O` are 45 µM, 15.3 µM and 18.7 µM.
In the case of `CC1=C(CCCC(=O)N2CCN(C)CC2)C(=O)c2c(O)cccc2C1=O`, the EC50 in [5] was over 84 µM; in data set [4], 52 µM. The IC50 in data set [3] turned out to be 42 µM.
On the same counts, the results for `CC1=C(CCCNC(=O)OC(C)(C)C)C(=O)c2ccccc2C1=O` are 13.8 µM, over 3 µM and over 50 µM.
On the same counts, the results for `CC1=C(CCCCCC(=O)NCCCNCCCNC(=O)CCCCCC2=C(C)C(=O)c3cccc(O)c3C2=O)C(=O)c2c(O)cccc2C1=O` are 3 µM, over 1.4 µM and 2 µM.
On the same counts, the results for `CC1=C(CCCCCNC(=O)OC(C)(C)C)C(=O)c2c(O)cccc2C1=O` are 13.3 µM, 2.5 µM and over 25 µM.
Take `CC1=C(CCCCCC(=O)O)C(=O)c2ccccc2C1=O`: the EC50 in data set [5] came out at 17 µM; in data set [4], 5.3 µM. In [3], the IC50 is over 50 µM.
`CN1CCN(CCCNC(=O)CCCC2=C(CCCC(=O)NCCCN3CCN(C)CC3)C(=O)c3c(O)cccc3C2=O)CC1`: the figures for the EC50 in data set [5] and in data set [4] were 59 µM and 259 µM, respectively. The IC50 in data set [3] is 11 µM.

Broadly, the IC50 is the concentration needed to halve the response being measured.
